Screens deposited in PubChem by several laboratories.
A selection: hits, their analogues and other compounds. The true share with any hit is near 9.3%.
DAT uptake mod: human DAT dopamine uptake with cocaine, either direction | Q01959 | LLC-PK1 hDAT cells, [14C]-dopamine uptake with cocaine IC80; actives deviate in either direction | B-score at 10 µM | 110,000 tested, 1.3% active | AID 449768;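 active means Z score or B-score, a plate-position-corrected score, falls beyond the plate's 99.7% confidence bounds, in either direction; inactive means both scores lie inside the 99.7% bounds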;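 further: scored against the spread of the other compound wells on the same plate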
D1 allo mod: allosterically modulates the human D1 dopamine receptor. HEK293 D1, CRE-luciferase, dopamine EC30 potentiation; actives deviate in either direction. B-score at 10 µM. 58,000 tested, 5.9% active. AID 641;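 active means luminescence count or its row- and column-corrected plate score outside the 99.7% band of the plate's sample wells, on either side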
Target sequence (P21728 whole entry, looked up): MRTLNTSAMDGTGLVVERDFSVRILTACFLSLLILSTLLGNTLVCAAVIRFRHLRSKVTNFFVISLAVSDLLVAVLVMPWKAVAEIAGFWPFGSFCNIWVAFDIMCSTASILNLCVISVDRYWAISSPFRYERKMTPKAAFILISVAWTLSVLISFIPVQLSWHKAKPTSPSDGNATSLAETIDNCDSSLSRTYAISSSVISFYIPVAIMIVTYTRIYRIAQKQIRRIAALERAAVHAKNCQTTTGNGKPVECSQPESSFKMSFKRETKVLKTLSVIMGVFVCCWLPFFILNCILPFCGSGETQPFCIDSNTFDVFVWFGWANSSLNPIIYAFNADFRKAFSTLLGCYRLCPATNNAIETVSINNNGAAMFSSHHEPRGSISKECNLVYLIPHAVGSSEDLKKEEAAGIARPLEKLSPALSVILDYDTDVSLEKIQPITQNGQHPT
PostGolgi ctrl: inhibits growth of the yeast control strain. 98,000 tested, 5% active. inhibition, % at 10 µM. efflux-deficient yeast background strain, growth absorbance A615, 16 h
tolC growth inh: E. coli tolC mutant growth inhibition; E. coli BW25113 tolC mutant growth, OD615; growth inhibition, % at 10 µM (by protocol); 65,000 tested, 2.2% active; AID 573;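 active means growth inhibition at or above a cutoff equal to the mean over every tested compound plus 3 SD, cut at about 60% in these data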;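 further: growth measured after 20 h incubation at 37 °C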
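Test system: E. coli BW25113 ΔtolC::kan bacteria | Medium: Kanamycin-containing LB broth (50 µg/mL) | Dosing: One dose of 10 µM final | Times: 20 h incubation with compound, 37 °C | Detection: Optical density read at 615 nm | Read-out basis: Percent growth inhibition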
PostGolgi yeast: growth inhibition of a yeast mutant, post-Golgi transport screen | post-Golgi transport phenotypic cell assay | inhibition, % at 10 µM | 98,000 tested, 0.9% active | AID 739;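 further: yeast cells grown in 1536-well plates; yeast grown about 18 h at 30C before absorbance read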
Ecoli WT expand: blocks growth of wild type E. coli BW25113. OD600 absorbance. growth inhibition, % at 100 µM. 98,000 tested, 0.15% active. AID 710;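 active means growth inhibition above about 50% at one test dose, limit read from the data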;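 further: growth measured after 20 h incubation at 37 °C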
* hit, by the source's call. Unless noted, no stated cut-off is given here; in the data, active means inhibition above about 30%; inactive means the rest.

How did C[C@@H]1CC[C@]2(O[C@H](CCO)C[C@H](O)[C@H]2O)O1 do in these assays?
DAT uptake mod: -0.892

How did Cc1onc(-c2ccccc2)c1C(=O)Nc1sc2c(c1C#N)CCC2 do in these assays?
DAT uptake mod: -0.313; D1 allo mod: 0.286; PostGolgi ctrl: 43.6*; tolC growth inh: 69.6*; PostGolgi yeast: 2.8; Ecoli WT expand: -1.0

Results for COc1ccc(OC)c(CNC(=O)CCN2C(=O)COc3ccccc32)c1 ?
DAT uptake mod: 1.62*; D1 allo mod: 0.263; PostGolgi ctrl: 12.2; tolC growth inh: -5.2; PostGolgi yeast: -0.6; Ecoli WT expand: 3.0

How did C#CCNC(=O)C1=C[C@H](C2CCCCC2)[C@@H](CCCO)[C@H](OCC)O1 do in these assays?
DAT uptake mod: -0.492

Results for C/C=C/c1ccc(Oc2nnnn2-c2ccc(C(N)=O)cc2)c(OC)c1 ?
DAT uptake mod: -0.447; D1 allo mod: -6.5*; PostGolgi ctrl: 2.2; tolC growth inh: 11.6; PostGolgi yeast: 0.2; Ecoli WT expand: -3.0

How did CCN(CCCNC(=O)COc1cc(=O)n(CC)c2ccccc12)Cc1ccccc1 do in these assays?
DAT uptake mod: -0.262; D1 allo mod: -1.89; PostGolgi ctrl: 38.0*; tolC growth inh: 16.3; PostGolgi yeast: -8.2; Ecoli WT expand: -3.0

What do the screens show for `CC(=O)c1cccc(NC(=O)CN(c2ccc(C)cc2)S(=O)(=O)c2cccc3nonc23)c1`?
DAT uptake mod: 1.08; D1 allo mod: -0.774; PostGolgi ctrl: 34.4*; tolC growth inh: 15.9; PostGolgi yeast: -3.9; Ecoli WT expand: -5.0

How did O=C(Nc1nn[nH]n1)C12CC3CC(CC(C3)C1)C2 do in these assays?
DAT uptake mod: 0.161; PostGolgi ctrl: 5.0; PostGolgi yeast: 0.0; Ecoli WT expand: 0.0

Results for O=C(c1cc(-c2cccs2)on1)N1CCN(c2ccc(F)cc2)CC1 ?
DAT uptake mod: 0.651; D1 allo mod: -0.74; PostGolgi ctrl: 10.9; tolC growth inh: -19.5; PostGolgi yeast: 4.1; Ecoli WT expand: -2.0

How did O=C1N2CCSC2=NC1(Nc1ccccn1)C(F)(F)F (stereo not drawn) do in these assays?
DAT uptake mod: -0.727; D1 allo mod: 1.38; PostGolgi ctrl: 48.3*; tolC growth inh: -18.9; PostGolgi yeast: -0.3; Ecoli WT expand: 2.0

How did CC(C)OC(=O)C1C2C=CC3(CN(Cc4cccs4)C(=O)C13)O2 (stereo not drawn) do in these assays?
DAT uptake mod: 2.21; D1 allo mod: -0.778; tolC growth inh: -26.9

What do the screens show for `CC1=NCCN1S(=O)(=O)c1cc(Cl)ccc1Cl`?
DAT uptake mod: 0.699; D1 allo mod: 0.0738; PostGolgi ctrl: 6.0; tolC growth inh: -10.6; PostGolgi yeast: 14.1; Ecoli WT expand: 3.0

Results for Fc1ccc(N2CCN(c3ccc4c(C(F)(F)F)cc(C(F)(F)F)nc4n3)CC2)cc1 ?
DAT uptake mod: -1.1; PostGolgi ctrl: 75.1*; PostGolgi yeast: 14.5; Ecoli WT expand: -12.0

What do the screens show for `COc1cccc(-c2nc(NCC3CCCO3)c3ccccc3n2)c1O` (stereo not drawn)?
DAT uptake mod: 0.91; PostGolgi ctrl: 43.1*; tolC growth inh: 2.0; PostGolgi yeast: 7.4; Ecoli WT expand: -9.0

What do the screens show for `CNS(=O)(=O)c1cccc(C(=O)OCc2cc(Cl)cc3c2OCOC3)c1`?
DAT uptake mod: 0.0132; D1 allo mod: 1.83; PostGolgi ctrl: 19.2; tolC growth inh: 27.6; PostGolgi yeast: -0.6; Ecoli WT expand: -18.0

What do the screens show for `CC(C)(C)C1CCc2c(sc(N)c2C(N)=O)C1` (stereo not drawn)?
DAT uptake mod: 0.0331; D1 allo mod: 1.37; PostGolgi ctrl: -1.4; tolC growth inh: 16.1; PostGolgi yeast: -7.0; Ecoli WT expand: 9.0

How did COc1ccccc1CNC(=O)CCS(=O)(=O)c1cccc2nonc12 do in these assays?
DAT uptake mod: -0.00496; PostGolgi ctrl: 8.6; PostGolgi yeast: -7.3; Ecoli WT expand: -3.0

Results for CC(C)CNc1nc(Oc2ccc(=O)n(C)n2)nc(N2CCOCC2)n1 ?
PostGolgi ctrl: 3.3; tolC growth inh: -1.4; PostGolgi yeast: 32.3*; Ecoli WT expand: -1.0

How did c1ccc(C2=Nc3ccccc3SC2c2nc3ccccc3[nH]2)cc1 (stereo not drawn) do in these assays?
DAT uptake mod: -0.529; PostGolgi ctrl: 2.7; PostGolgi yeast: 0.5; Ecoli WT expand: 3.0

Results for O=C(Nc1ccc(S(=O)(=O)N2CCCCC2)cc1)c1ccc(CN2CCc3ccccc3C2)cc1 ?
DAT uptake mod: -0.0423; PostGolgi ctrl: 53.6*; PostGolgi yeast: -2.1; Ecoli WT expand: -10.0

How did Cc1cc(C)n(CC(O)Cn2c3ccc(Cl)cc3c3cc(Cl)ccc32)c(=O)n1 (stereo not drawn) do in these assays?
DAT uptake mod: 0.457; PostGolgi ctrl: 99.1*; PostGolgi yeast: 98.9*; Ecoli WT expand: -11.0

What do the screens show for `CCc1ccc(-c2ccc(C(=O)C(F)(F)F)[nH]2)cc1`?
DAT uptake mod: -1.06; PostGolgi ctrl: -3.0; PostGolgi yeast: -5.2; Ecoli WT expand: -3.0

What do the screens show for `CCCCn1c(SCC2CCCO2)nc2cc(S(N)(=O)=O)ccc21` (stereo not drawn)?
DAT uptake mod: 0.0773; PostGolgi ctrl: 13.4; PostGolgi yeast: -15.6; Ecoli WT expand: 3.0

What do the screens show for `COc1ccccc1NC(=O)CC1C(=O)Nc2c1c(=O)n(C)c(=O)n2C` (stereo not drawn)?
DAT uptake mod: -0.0722; D1 allo mod: -0.443; PostGolgi ctrl: -0.5; tolC growth inh: -15.6; PostGolgi yeast: -1.4; Ecoli WT expand: 0.0

Results for CCCCN(CCCC)S(=O)(=O)c1ccc(C(=O)Nc2nnc(CSC)o2)cc1 ?
DAT uptake mod: -1.5; D1 allo mod: 0.0345; PostGolgi ctrl: -1.9; tolC growth inh: 98.8*; PostGolgi yeast: -4.2; Ecoli WT expand: 8.0

What do the screens show for `CCOC(=O)c1c(CN2CCN(Cc3ccccc3)CC2)n(C)c2cc(Br)c(OC)cc12`?
DAT uptake mod: 0.494; PostGolgi ctrl: 73.2*; PostGolgi yeast: 1.9; Ecoli WT expand: -12.0

Results for Cc1cc(C)cc(N2C(=O)CC(n3ccnc3)C2=O)c1 (stereo not drawn) ?
DAT uptake mod: -0.0836; D1 allo mod: 0.336; PostGolgi ctrl: 31.8*; tolC growth inh: -9.7; PostGolgi yeast: 4.8; Ecoli WT expand: 3.0

Results for N#CCSC1=Nc2ccccc2C2=NC(CCC(=O)N3CCN(c4ccccc4)CC3)C(=O)N12 (stereo not drawn) ?
DAT uptake mod: 0.455; D1 allo mod: -0.249; PostGolgi ctrl: 5.0; tolC growth inh: 2.9; PostGolgi yeast: -1.7; Ecoli WT expand: 9.0

What do the screens show for `Clc1ccc2[nH]c3c(NCCN4CCOCC4)ncnc3c2c1`?
DAT uptake mod: -0.509; D1 allo mod: 3.2; PostGolgi ctrl: 30.4*; tolC growth inh: 12.1; PostGolgi yeast: 15.4; Ecoli WT expand: 14.0

How did CC(NC(=O)c1ccco1)c1ccc2c(c1)OCCO2 (stereo not drawn) do in these assays?
DAT uptake mod: -0.0324; D1 allo mod: -0.735; PostGolgi ctrl: 11.9; tolC growth inh: -11.6; PostGolgi yeast: 5.0; Ecoli WT expand: 3.0

What do the screens show for `CCC(Sc1ncnc2sc(C)c(C)c12)C(=O)OC` (stereo not drawn)?
DAT uptake mod: -0.00278; PostGolgi ctrl: 15.1; PostGolgi yeast: 2.2; Ecoli WT expand: 4.0

What do the screens show for `Cc1nn(CCc2nc(-c3ccco3)cs2)c2[nH]c(=O)cc(C(F)(F)F)c12`?
DAT uptake mod: -0.631; PostGolgi ctrl: 25.7; tolC growth inh: 17.8; PostGolgi yeast: 3.3; Ecoli WT expand: 3.0
